Assay [1] is described as follows: Inhibition of rat farnesyl transferase after 30 mins. An outline of the steps:
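Rat PFTase at 10 nM, added last to start the reaction, in 50 mM Tris/HCl pH 7.5 with 5 mM MgCl2, 5 mM DTT, 0.1 mM ZnCl2 and 0.2% octyl-β-D-glucopyranoside. Substrates were 10 µM GCVLS-dansyl and 10 µM farnesyl pyrophosphate. Compounds from 0.3 nM to 100 µM, 1% DMSO final, in triplicate. Incubation 30 min at 37 °C; fluorescence read at ex 340/em 505 nm. IC50 from sigmoidal dose-response fit.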

A short description of assay [2]: Cytotoxicity against human WM266.4 cells after 72 hrs by ATP lite assay. It counts as functional, WM 266-4. An outline of the steps:
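Metastatic melanoma WM 266-4 cells (ATCC), 5000 per well, in RPMI with 10% FBS, 50 µg/mL streptomycin and 50 U/mL penicillin. Compounds were present for 72 h at 1% DMSO final, in triplicate. Viability was read by ATPLite luminescence. IC50 from sigmoidal dose-response fit.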

Here are results for 13 molecules from ChEMBL document CHEMBL1154285, “Meroterpenes from Dichrostachys cinerea inhibit protein farnesyl transferase activity” (J Nat Prod, 2009).

On to `COC1=CC(=O)[C@@]2(c3cc(=O)c4c(O)cc(O)cc4o3)[C@H](C[C@]3(O)[C@@]4(C)C[C@@H](O)CC(C)(C)[C@@H]4CC[C@@]3(C)O)C(C)=CC[C@H]2C1=O`, for which, in assay [1], the IC50 (as a rule, the concentration that gives 50% inhibition) was 17 µM. Further, the Activity in assay [2] was greater than 10 µM.

Molecule `C=C1[C@@H](O)C[C@H]2[C@](C)(CO)CCC[C@]2(C)[C@H]1C[C@@H]1C(C)=CC[C@H]2C(=O)C(OC)=CC(=O)[C@@]12c1cc(=O)c2c(O)cc(O)cc2o1` [DICHROSTACHINE A] registered a 50% inhibitory concentration (IC50) in assay [1] of 10 µM. For the same molecule, the Activity in assay [2] is greater than 10 µM.

Take `C=C1[C@@H](O)C[C@H]2C(C)(C)C[C@H](O)C[C@]2(C)[C@H]1C[C@@H]1C(C)=CC[C@H]2C(=O)C(OC)=CC(=O)[C@@]12c1cc(=O)c2c(O)cc(O)cc2o1` [DICHROSTACHINE B]: the IC50 in assay [1] came to 40 µM. In assay [2], this molecule yielded an Activity greater than 10 µM.

Consider `C=C1[C@@H](O)C[C@H]2C(C)(C)CCC[C@]2(C)[C@H]1C[C@@H]1C(C)=CC[C@H]2C(=O)C(OC)=CC(=O)[C@@]12c1cc(=O)c2c(O)cc(O)cc2o1` [DICHROSTACHINE C], for which the IC50 in assay [1] was found to be 5.7 µM. In assay [2], this molecule showed an Activity greater than 10 µM.

Regarding `C=C1[C@@H](O)C[C@H]2C(C)(C)C[C@H](O)C[C@]2(C)[C@@]1(O)C[C@@H]1C(C)=CC[C@H]2C(=O)C(OC)=CC(=O)[C@@]12c1cc(=O)c2c(O)cc(O)cc2o1` [DICHROSTACHINE D], half-maximal inhibition in assay [1] (IC50) required 86 µM. Also, the Activity in assay [2] is greater than 10 µM.

Take `C=C1[C@@H](O)C[C@@H]2[C@](C)(CCC[C@@]2(C)C(=O)O)[C@H]1C[C@@H]1C(C)=CC[C@H]2C(=O)C(OC)=CC(=O)[C@@]12c1cc(=O)c2c(O)cc(O)cc2o1` [DICHROSTACHINE E]: the IC50 in assay [1] came to 40 µM. For the same molecule, the Activity in assay [2] is greater than 10 µM.

Take `C=C1[C@@H](O)C[C@@H]2[C@](C)(CCC[C@@]2(C)C=O)[C@H]1C[C@@H]1C(C)=CC[C@H]2C(=O)C(OC)=CC(=O)[C@@]12c1cc(=O)c2c(O)cc(O)cc2o1` [DICHROSTACHINE H]: in assay [1], the IC50 is 1.8 µM. Also, the Activity in assay [2] was greater than 10 µM.

Consider `C=C1C(=O)C[C@H]2C(C)(C)CCC[C@]2(C)[C@H]1C[C@@H]1C(C)=CC[C@H]2C(=O)C(OC)=CC(=O)[C@@]12c1cc(=O)c2c(O)cc(O)cc2o1` [DICHROSTACHINE L], for which the IC50 in assay [1] stood at 3.2 µM. The Activity in assay [2] is greater than 10 µM.

For the molecule `C=C1C(=O)C[C@H]2C(C)(C)CCC[C@]2(C)[C@H]1C[C@@H]1C(C)=CC[C@H]2C(=O)C(OC)=CC(=O)[C@@]12c1cc(=O)c2c(O)cc(OC)cc2o1` [DICHROSTACHINE M], the half-maximal inhibitory concentration (IC50) in assay [1] is 3 µM. In assay [2], this molecule registered an Activity of 3.1 µM.

Turning to `C=C1C(=O)C[C@H]2C(C)(C)C[C@H](O)C[C@]2(C)[C@@]1(O)C[C@@H]1C(C)=CC[C@H]2C(=O)C(OC)=CC(=O)[C@@]12c1cc(=O)c2c(O)cc(OC)cc2o1` [DICHROSTACHINE N], the Activity in assay [2] came to 2.8 µM.

With `C=C1[C@@H](O)C[C@H]2C(C)(C)CCC[C@]2(C)[C@H]1C[C@@H]1C(C)=CC[C@H]2C(O)C(OC)=CC(=O)[C@@]12c1cc(=O)c2c(O)cc(O)cc2o1` (stereo not given in full) [DICHROSTACHINE O], in assay [1], the IC50 was 25 µM. In addition, the Activity in assay [2] is greater than 10 µM.

The molecule `C=C1[C@@H](O)C[C@H]2C(C)(C)CCC[C@]2(C)[C@H]1C[C@@H]1C(C)=CC[C@H]2C(O)C(=O)C=C[C@@]12c1cc(=O)c2c(O)cc(O)cc2o1` (stereo not given in full) [DICHROSTACHINE P] came in with an IC50 in assay [1] of 7 µM. Moreover, the Activity in assay [2] was greater than 10 µM.

With `NC(=O)N1CCC(CC(=O)N2CCC([C@H]3c4ncc(Br)cc4CCc4cc(Cl)cc(Br)c43)CC2)CC1` [LONAFARNIB], the 50% inhibitory concentration (IC50) in assay [1] amounted to 0.1 µM. Moreover, the Activity in assay [2] was greater than 10 µM.
